# Assay results pooled from the literature.
# Target: LIM domain kinase 1 (LIMK1, Homo sapiens, UniProt P53667)
SMILES,observed,mode,method,tested at,endpoint,result
CC(C)(O)[C@H]1CC[C@H](Nc2ccc3ncc(-c4cccc(C(F)(F)F)c4)n3n2)CC1,enzyme activity,inhibitor,,1 µM,remaining activity,76.3%
CNC(=O)c1cc2c(Oc3ccc(NC(=O)C4(C(=O)Nc5ccc(F)cc5)CC4)cc3)ccnc2cc1OC,enzyme activity,inhibitor,radiometric,1 µM,inhibition,74%
CNC(=O)c1cc(Oc2ccc(NC(=O)Nc3ccc(Cl)c(C(F)(F)F)c3)cc2)ccn1,enzyme activity,inhibitor,,10 µM,inhibition,89%
Cn1cnc(Br)c1C1=CN(c2ncnc3[nH]cnc23)CCS1,enzyme activity,inhibitor,radiometric,2 µM,inhibition,82.8%
CCN(CC)CCNC(=O)c1c(C)[nH]c(/C=C2\C(=O)Nc3ccc(F)cc32)c1C,enzyme activity,inhibitor,,0.3 µM,inhibition,-9%
CC(C)(C)c1nc2c(s1)c1nc(N)ncc1c1ccc(NS(=O)(=O)c3c(F)cccc3F)c(F)c12,enzyme activity,inhibitor,radiometric,1 µM,remaining activity,100%
Cc1cnc(NC2CCOCC2)nc1-n1cnc(C(=O)NC(CN)c2cc(F)cc(Cl)c2)c1 (centres unmarked),enzyme activity,inhibitor,radiometric,1 µM,remaining activity,64%
N#CCCc1ccc2c(c1)-c1[nH]c3ccc([N+](=O)[O-])cc3c1CC(=O)N2,cell-free assay,,,0.5 µM,remaining signal,99.9%
CN([C@@H]1CCc2c(CC(=O)O)c3ccccc3n2C1)S(=O)(=O)c1ccc(F)cc1,cell-free assay,,competition with immobilised ligand,1 µM,remaining binding,100%
Cc1sc(C(=O)NC2COC2)cc1-n1cc(NC(=O)Nc2c(F)cccc2Cl)cn1,enzyme activity,inhibitor,,10 µM,remaining activity,105%
Cc1nc(Cc2cccc(C(F)(F)F)c2)sc1-c1ccc(C(N)=O)nc1,cell-free assay,,competition with immobilised ligand,1 µM,remaining binding,100%
C[C@@H]1CCN(C(=O)CC#N)C[C@@H]1N(C)c1ncnc2[nH]ccc12,cell-free assay,inhibitor,,0.5 µM,remaining signal,82%
CCCOc1ccc([C@@H]2[C@@H](C(=O)O)[C@H](c3ccc4c(c3)OCO4)CN2CC(=O)Nc2c(CC)cccc2CC)cc1,cell-free assay,,competition with immobilised ligand,1 µM,remaining binding,90%
Oc1ccc(-c2nc(-c3ccncc3)c(-c3ccc(F)cc3)[nH]2)cc1,cell-free assay,,,0.5 µM,remaining signal,91.4%
O=C(O)[C@@H]1[C@@H](Cn2nnc3ccccc3c2=O)CC[C@H]1C(=O)c1ccc(OCCC2CCOCC2)cc1,cell-free assay,,competition with immobilised ligand,1 µM,remaining binding,100%
Cc1cc(NC(=O)c2cccc3cc(-c4cccc5[nH]nc(N)c45)ccc23)ccc1F,enzyme activity,inhibitor,,0.1 µM,activity vs control,90%
O=C(Nc1cccnn1)N1CC(C/C=C/c2cncc(Oc3ccc(C(F)(F)F)cn3)n2)C1,cell-free assay,,competition with immobilised ligand,1 µM,remaining binding,88%
CCCS(=O)(=O)Nc1ccc(F)c(C(=O)c2c[nH]c3ncc(-c4ccc(Cl)cc4)cc23)c1F,enzyme activity,inhibitor,,1 µM,inhibition,< 10%
CN(C)CC#Cc1ccc(OCCCc2sc(N3CCc4cccc(C(=O)Nc5nc6ccccc6s5)c4C3)nc2C(=O)O)c(F)c1,cell-free assay,,competition with immobilised ligand,1 µM,remaining binding,97%
CCCOc1ccc(OC)c(F)c1C(=O)c1ccc(C(=O)N[C@@H]2CNC[C@H]2NC(=O)c2ccc3[nH]ncc3c2)cc1,enzyme activity,inhibitor,,10 µM,remaining activity,73%
